High-throughput results: PubChem, several laboratories
Compounds with a hit are over-represented: about 6% of the library has one in this group of screens.
H69AR inhibit – blocks growth of human H69AR lung tumor cells | H69AR lung tumor viability, ATP luminescence, 72 h; hits give low values | viability, % at 10 µM | hit rate 6% among 85,000;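 active = viability at or below 40%; inactive = viability above 40%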;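 also: multidrug resistant small cell line overexpressing MRP-1 efflux transporter; 100% = mean luminescence of untreated control wells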
Fibroblast inh – blocks proliferation of human lung fibroblasts; LL 47 human lung fibroblast viability, ATP luminescence; hits give low values; viability, % at 10 µM; hit rate 1.1% among 85,000;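 active = viability at or below 50% in the single dose screen; inactive = viability above 50%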;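 also: compound exposure lasted 72 h before the ATP readout; 100% = median luminescence of untreated cell-only wells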
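Test system: LL 47 human lung fibroblasts / Incubation: 72 h compound exposure at 37 °C after overnight plating / Technique: luminescent ATP detection, CellTiter-Glo / Compound dosing: 0.1% DMSO in all compound wells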
F-actin modifier – modifiers of cytoskeleton assembly | HUVEC TNFa F-actin phalloidin imaging, high content | inhibition, % at 2 µM | hit rate 0.18% among 91,000;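 active = inhibition above the batch mean plus 3 SD and confirmed as a hit by visual image inspection, cut at about 30% in these data, passing the limit was not always enough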
Jurkat viability – cytotoxicity toward Jurkat cells; inhibition, % at 4 µM; Jurkat E6.1 viability, ATP luminescence, 48 h; hit rate 1.2% among 56,000;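 active = inhibition above the mean inhibition of all tested compounds plus 3 SD, cut at about 28% in these data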
PTK2B oligo ant – antagonists of human Pyk2 oligomerization. Q14289. Q293 cells, Pyk2 FERM NanoBiT luminescence; hits give low values. z-score (the deposit names both 25 µM and 10 µM). hit rate 0.83% among 99,000. AID 1347419;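 active = Z-score of -3 or lower, scaled per plate to the spread of control and sample wells; inactive = z-score above -3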;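 also: negative z-score means lost luminescence so less FERM oligomerization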
Target sequence (Q14289 whole entry, looked up): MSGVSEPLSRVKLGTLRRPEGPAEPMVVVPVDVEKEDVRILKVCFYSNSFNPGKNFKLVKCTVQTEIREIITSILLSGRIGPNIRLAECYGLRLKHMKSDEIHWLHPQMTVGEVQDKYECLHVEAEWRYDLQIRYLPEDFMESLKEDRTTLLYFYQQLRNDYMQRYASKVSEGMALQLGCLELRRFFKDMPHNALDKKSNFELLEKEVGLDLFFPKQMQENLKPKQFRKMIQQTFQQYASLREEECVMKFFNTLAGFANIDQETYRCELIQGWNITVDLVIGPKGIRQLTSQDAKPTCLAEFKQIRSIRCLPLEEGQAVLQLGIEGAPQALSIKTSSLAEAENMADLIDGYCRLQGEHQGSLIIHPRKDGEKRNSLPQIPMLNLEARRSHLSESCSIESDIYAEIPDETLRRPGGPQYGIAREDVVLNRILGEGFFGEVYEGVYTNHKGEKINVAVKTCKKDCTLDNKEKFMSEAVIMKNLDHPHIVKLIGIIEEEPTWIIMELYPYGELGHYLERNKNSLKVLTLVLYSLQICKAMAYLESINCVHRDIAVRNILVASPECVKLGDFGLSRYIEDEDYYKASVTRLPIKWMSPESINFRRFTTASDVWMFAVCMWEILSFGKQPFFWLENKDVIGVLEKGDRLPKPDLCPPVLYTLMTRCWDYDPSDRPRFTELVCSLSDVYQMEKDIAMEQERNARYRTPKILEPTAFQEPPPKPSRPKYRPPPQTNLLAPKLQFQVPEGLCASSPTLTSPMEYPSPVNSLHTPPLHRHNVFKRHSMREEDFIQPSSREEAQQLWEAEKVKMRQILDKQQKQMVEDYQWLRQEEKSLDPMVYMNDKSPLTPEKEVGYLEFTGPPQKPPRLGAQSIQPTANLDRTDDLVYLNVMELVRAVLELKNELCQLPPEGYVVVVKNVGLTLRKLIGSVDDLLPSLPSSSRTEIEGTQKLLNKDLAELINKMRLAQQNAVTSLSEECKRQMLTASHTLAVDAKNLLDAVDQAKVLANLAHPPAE
HUVEC inhibit – blocks proliferation of human endothelial cells; HUVEC proliferation, CellTiter-Glo luminescence, 72 h; hits give low values; viability, % at 10 µM (by protocol); hit rate 1.1% among 86,000; AID 648;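 active = viability at or below 30%; inactive = viability above 30%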;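 also: 100% = median luminescence of DMSO-only cell control wells on each plate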
Numbers without * were called inactive; · = not tested or not shown.

SMILES | H69AR inhibit | Fibroblast inh | F-actin modifier | Jurkat viability | PTK2B oligo ant | HUVEC inhibit
COc1ccc(OC)c(S(=O)(=O)N2CCC(C(=O)N3CCc4ccccc4C3)CC2)c1 | 36* | 97 | -3 | 0 | -0.05 | 86
C/C(=N/OCO/N=C(/C)c1ccc(F)cc1)c1ccc(F)cc1 | · | · | · | · | -0.67 | ·
Cc1nc(Nc2nc(=O)c3ccccc3n2C)nc2c(C)cccc12 | · | · | -2 | -2 | · | ·
O/N=C1\CC/C(=N\O)c2nn(-c3ccccc3Cl)nc21 | · | 47* | 1 | -3 | -0.33 | 77
COc1ccc(N=CC2=C(Nc3ccc(OC)cc3)c3c(C)nn(-c4ccccn4)c3CC2)cc1 | 39* | 71 | -12 | · | · | 3.0*
CC(C)c1ccc(C2C3CSCC=C3C(C#N)=C(N)C2(C#N)C#N)cc1 (centres undefined) | 1.4* | 86 | 15 | · | · | 6.8*
CCOC(=O)CSc1nc(N)c2c3c(sc2n1)CCCC3 | 89 | 97 | -17 | · | 0.27 | 98
COc1ccccc1N1CCN(C(=O)c2oc3cc(C)cc(C)c3c2C)CC1 | 23* | 91 | -16 | · | -1.1 | 80
Cc1cc(NC(=O)CSc2nc3ccccc3c(=O)n2C(C)c2ccccc2)no1 (centres undefined) | 74 | 80 | 21 | · | -1.5 | 74
Cc1cc2c(c(=O)n1Cc1ccc3c(c1)OCO3)C(c1cccnc1)C(C#N)=C(N)O2 (centres undefined) | 84 | 104 | 12 | 4 | -1.2 | 88
CSc1nc2ccccc2n1Cc1c(Cl)cccc1Cl | 36* | 92 | 20 | · | -0.18 | 100
Cc1cc(C)n(-c2ccc(C(=O)Nc3nc4ccccc4s3)cc2)n1 | 15* | 102 | 10 | 4 | -0.71 | 60
O=S(=O)(c1ccc(-c2nnc(SCc3nnc(-c4ccccc4)o3)o2)cc1)N1CCCC1 | · | · | 33 | -2 | 0.09 | ·
CC1=CC(C)(C)N(S(=O)(=O)c2ccc(F)cc2)c2ccc(C)cc21 | 22* | 51 | -13 | · | -0.42 | 60
c1ccc(-c2nc(N3CCNCC3)nc3ccccc23)cc1 | 4.4* | 88 | -9 | · | 0.76 | 63
COc1ccc(-c2nnc(SCC#CCO)o2)cc1OC | 31* | 97 | 22 | -1 | 0.2 | 102
COc1ccc(OC)c(NC(=O)Cc2coc3cc(C)cc(C)c23)c1 | 83 | 109 | 15 | · | -0.6 | 101
O=C(CCc1nc2ccccc2c(=O)[nH]1)N1CCN(C/C=C/c2ccccc2)CC1 | 91 | 101 | -26 | 9 | 1.2 | 85
CCCc1nc2ccccc2c(=O)n1NC(=O)c1c(O)c2cccc3c2n(c1=O)CCC3 | 18* | 75 | -6 | -3 | -0.09 | 97
CCOC(=O)c1ccccc1OCc1cc(/C=N/n2cncn2)ccc1OC | 34* | 99 | 4 | · | -0.87 | 81
CCCCN1C(=O)c2ccc(C(=O)NC3=NCCS3)cc2C1=O | 94 | 102 | 21 | 4 | -0.83 | 96
CCOC(=O)C1=C(N)Oc2ccc3ccccc3c2C1c1cccnc1 (centres undefined) | 63 | 88 | -4 | · | -3.1* | 87
COC(=O)c1ccc(Oc2cc(C)nc(SC)n2)cc1 | 30* | 58 | -10 | 65* | 0.83 | 57
CCOC(=O)c1[nH]c(C)c(/C(O)=C2\C(=O)C(=O)N(CCN(C)C)C2c2ccncc2)c1C (centres undefined) | 103 | 97 | -4 | -1 | 2.1 | 98
Cc1nc2cc(F)ccc2n1C1CCN(S(=O)(=O)c2ccccc2)CC1 | 59 | 95 | 13 | 4 | -0.02 | 81
SMILES | H69AR inhibit | Fibroblast inh | F-actin modifier | Jurkat viability | PTK2B oligo ant | HUVEC inhibit
Cc1ccc(CNC(=O)CCNC(=O)Cn2ccc3ccccc3c2=O)o1 | 95 | 98 | 4 | · | 0.39 | 93
COc1cccc(C2CC(c3ccccc3OC)n3ncnc3N2)c1 (centres undefined) | 31* | 91 | 12 | -7 | · | 91
CCc1ccc2[nH]c(=O)c(CN(Cc3ccc4c(c3)OCO4)C(=O)c3ccco3)cc2c1 | 80 | 94 | 11 | 6 | · | 77
COc1cc(C(=O)Oc2c(CN3CCOCC3)cc(Cl)c3cccnc23)cc(OC)c1OC | 2.1* | 4.7* | 2 | 7 | · | 82
CCc1ccccc1NS(=O)(=O)c1ccc2[nH]cc(C(=O)NCc3ccco3)c(=O)c2c1 | 70 | 89 | 3 | 8 | -0.47 | 28*
N#Cc1cnn(-c2nc3sc4c(c3c(=O)[nH]2)CCCC4)c1N | · | · | -6 | · | 0.23 | ·
Cc1ccccc1NC1=C/C(=N\S(=O)(=O)c2cccs2)c2ccccc2C1=O | · | · | -2 | · | -4* | ·
CC(C)c1cc(C(=O)Nc2sc3c(c2C#N)CCC3)no1 | 26* | 84 | -5 | 69* | 0.52 | 65
COc1ccc(CNc2nc3nc4c(c(=O)n3[nH]2)CCC4)cc1 | 97 | 100 | 8 | · | -0.08 | 92
O=C(CSc1ncnc2sc3c(c12)CCCCC3)NCc1ccco1 | 27* | 71 | -10 | 38* | -0.02 | 59
CCN(c1cccc(C)c1)c1nc2ccsc2c(=O)s1 | 75 | 104 | · | · | -0.73 | 92
CSCCC(NC(=O)OC(C)(C)C)C(=O)NC(C(=O)NC(CC(C)C)C(N)=O)C(C)C (centres undefined) | 96 | 101 | · | · | 0.02 | 96
N=c1c2c(ncn1CCN1CCOCC1)Oc1ccc3ccccc3c1C2c1ccccc1 (centres undefined) | 2.3* | 64 | -9 | · | -1.9 | 6.1*
Cc1nn(Cc2ccccc2Cl)c2sc(C(=O)NCc3ccc4c(c3)OCO4)cc12 | 48 | 94 | -11 | · | -1.5 | 85
CCCn1cnc2c(c1=O)c1nc3ccccc3nc1n2Cc1ccccc1OC | · | · | 8 | 5 | · | ·
Cc1nc(SC2CC(=O)N(c3cc(Cl)cc(Cl)c3)C2=O)nc2c1CCCC2 (centres undefined) | 90 | 101 | 6 | · | -2.4 | 72
Cn1c(=O)[nH]c(=O)c2c1nc(N1CCOCC1)n2CCSc1nc2ccccc2[nH]1 | 85 | 105 | 0 | · | -0.27 | 97
CC(C)n1nc(C(=O)OCC(=O)c2c[nH]c3ccccc23)c2ccccc2c1=O | 81 | 96 | 8 | · | -3.6* | 90
O=C(O)C1CCN(c2nc(-c3ccccc3)nc3c2oc2ccccc23)CC1 | 19* | 93 | 10 | -3 | -0.36 | 79
CCOc1ccc(NC(=O)CN2CCN(C3c4ccccc4-c4ccccc43)CC2)cc1 | 32* | 89 | -16 | · | -0.14 | 78
CCCCCCNC(=O)c1c(O)c2cccc3c2n(c1=O)CCC3 | 108 | 103 | 6 | 4 | -1.2 | 118
COc1cccc(-c2nnc(NC(=O)C3CCCCC3)o2)c1 | 79 | 90 | 8 | -11 | · | 100
Cc1ccc(NC(=O)N(CCCN2CCOCC2)Cc2cc3cc4c(cc3[nH]c2=O)OCO4)cc1 | · | · | 16 | 0 | 1.1 | ·
Cc1ccccc1C(=O)Nc1ccccc1 | 110 | 105 | -1 | -3 | 0.19 | 98
O=C(c1ccc(Cl)c(S(=O)(=O)NCc2ccco2)c1)N1CCN(c2ccccc2F)CC1 | 21* | 81 | -8 | · | -1.1 | 73
Cc1cc(OCCOCCNC(C)C)cc(C)c1Cl | 28* | 90 | -3 | · | 0.17 | 81
